Reference: the M2OR odorant receptor database
Positions count from the first letter of the chain named.

Tests used:
Settings in all cases: stereoisomer not certain
OR2T34 (Homo sapiens) = target: T1, OR2T34 (Homo sapiens) (UniProt Q8NGX1)
T1 sequence (whole entry): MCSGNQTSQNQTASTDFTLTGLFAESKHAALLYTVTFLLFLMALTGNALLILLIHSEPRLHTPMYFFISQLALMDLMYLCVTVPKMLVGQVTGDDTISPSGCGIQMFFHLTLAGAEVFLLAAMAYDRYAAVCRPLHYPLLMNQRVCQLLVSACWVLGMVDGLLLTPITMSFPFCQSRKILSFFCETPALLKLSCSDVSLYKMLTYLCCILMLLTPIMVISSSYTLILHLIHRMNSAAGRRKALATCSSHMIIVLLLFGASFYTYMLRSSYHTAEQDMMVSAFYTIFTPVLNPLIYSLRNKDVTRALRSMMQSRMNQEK
Outline: (§1)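 Values were gathered from published papers (main text and supplementary material), with extra details requested from the original authors when needed, and checked for typos and inconsistencies. Each receptor–molecule pair is called responsive (active) if the original authors judged the measured signal statistically different from baseline, and non-responsive (inactive) otherwise. Assay methods varied by source, often transient mammalian cell-line luciferase assays. Recorded details include cell line, G-protein, co-transfected protein and tags.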

OR2T3 R298C = tested on: T2, OR2T3 R298C
T2 sequence (whole entry): T1 sequence (whole entry) with H109Y, M202T, T204M, T214A, R239H, R267P, R298C
Outline: as §1

OR2T3 Y109H = tested on: T3, OR2T3 Y109H
T3 sequence (whole entry): T1 sequence (whole entry) with M202T, T204M, T214A, R239H, R267P
Outline: as §1

OR2T33 (Homo sapiens) = target: T4, OR2T33 (Homo sapiens) (UniProt Q8NG76)
T4 sequence (whole entry): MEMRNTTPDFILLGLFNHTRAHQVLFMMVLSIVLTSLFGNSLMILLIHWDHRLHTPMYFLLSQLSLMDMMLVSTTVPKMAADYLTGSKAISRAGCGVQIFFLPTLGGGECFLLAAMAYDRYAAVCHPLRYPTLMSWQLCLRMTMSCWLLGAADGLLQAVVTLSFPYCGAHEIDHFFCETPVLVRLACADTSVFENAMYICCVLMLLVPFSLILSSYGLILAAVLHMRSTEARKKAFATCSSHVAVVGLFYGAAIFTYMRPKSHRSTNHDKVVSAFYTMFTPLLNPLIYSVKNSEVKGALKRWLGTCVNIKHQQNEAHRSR
Outline: as §1

OR2T35 (Homo sapiens) = target: T5, OR2T35 (Homo sapiens) (UniProt Q8NGX2)
T5 sequence (whole entry): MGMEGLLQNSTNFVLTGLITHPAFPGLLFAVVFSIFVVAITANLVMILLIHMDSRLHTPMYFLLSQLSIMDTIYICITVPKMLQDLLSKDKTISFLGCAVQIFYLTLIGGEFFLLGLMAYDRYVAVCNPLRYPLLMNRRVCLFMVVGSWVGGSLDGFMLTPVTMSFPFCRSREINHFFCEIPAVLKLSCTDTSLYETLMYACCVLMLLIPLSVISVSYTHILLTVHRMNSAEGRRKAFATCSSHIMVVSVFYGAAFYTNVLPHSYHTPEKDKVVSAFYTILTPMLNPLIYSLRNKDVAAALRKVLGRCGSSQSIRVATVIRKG
Outline: as §1

OR2T4 (Homo sapiens) = target: T6, OR2T4 (Homo sapiens) (UniProt Q8NH00)
T6 sequence (whole entry): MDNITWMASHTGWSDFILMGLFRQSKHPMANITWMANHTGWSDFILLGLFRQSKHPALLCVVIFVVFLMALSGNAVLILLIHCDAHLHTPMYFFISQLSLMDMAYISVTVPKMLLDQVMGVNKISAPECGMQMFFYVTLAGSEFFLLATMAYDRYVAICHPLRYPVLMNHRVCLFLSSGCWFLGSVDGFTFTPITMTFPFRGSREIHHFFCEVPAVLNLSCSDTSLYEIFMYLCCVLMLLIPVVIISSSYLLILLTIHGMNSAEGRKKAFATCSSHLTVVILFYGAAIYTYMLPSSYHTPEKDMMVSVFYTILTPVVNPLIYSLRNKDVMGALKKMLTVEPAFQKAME
Outline: as §1

OR2T5 (Homo sapiens) = target: T7, OR2T5 (Homo sapiens) (UniProt Q6IEZ7)
T7 sequence (whole entry): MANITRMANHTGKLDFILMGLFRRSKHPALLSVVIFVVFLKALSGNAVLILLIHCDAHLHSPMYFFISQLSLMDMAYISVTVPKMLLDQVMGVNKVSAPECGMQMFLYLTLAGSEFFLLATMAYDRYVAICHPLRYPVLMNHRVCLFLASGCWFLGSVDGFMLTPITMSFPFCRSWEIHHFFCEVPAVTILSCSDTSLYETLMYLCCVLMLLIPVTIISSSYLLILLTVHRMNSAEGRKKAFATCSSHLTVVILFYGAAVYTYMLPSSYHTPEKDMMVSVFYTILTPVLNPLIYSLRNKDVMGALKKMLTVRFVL
Outline: as §1

OR2T5 K13R K41M G45E = tested on: T8, OR2T5 K13R K41M G45E
T8 sequence (whole entry): T7 sequence (whole entry) with K13R, K41M, G45E
Outline: as §1

OR2T5 K13R L134F = tested on: T9, OR2T5 K13R L134F
T9 sequence (whole entry): T7 sequence (whole entry) with K13R, L134F
Outline: as §1

OR2T6 (Homo sapiens) = target: T10, OR2T6 (Homo sapiens) (UniProt Q8NHC8)
T10 sequence (whole entry): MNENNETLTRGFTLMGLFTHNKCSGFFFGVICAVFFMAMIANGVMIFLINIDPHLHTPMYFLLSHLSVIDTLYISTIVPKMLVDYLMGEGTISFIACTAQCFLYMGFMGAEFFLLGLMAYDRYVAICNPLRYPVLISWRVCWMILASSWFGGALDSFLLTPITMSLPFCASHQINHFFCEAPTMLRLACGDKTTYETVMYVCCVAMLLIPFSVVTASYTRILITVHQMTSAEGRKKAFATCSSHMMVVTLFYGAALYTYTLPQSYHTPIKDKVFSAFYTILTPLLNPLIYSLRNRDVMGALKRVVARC
Outline: as §1

OR2T6 C23G = tested on: T11, OR2T6 C23G
T11 sequence (whole entry): T10 sequence (whole entry) with C23G
Outline: as §1

OR2T7 = tested on: T12, OR2T7
T12 sequence (whole entry): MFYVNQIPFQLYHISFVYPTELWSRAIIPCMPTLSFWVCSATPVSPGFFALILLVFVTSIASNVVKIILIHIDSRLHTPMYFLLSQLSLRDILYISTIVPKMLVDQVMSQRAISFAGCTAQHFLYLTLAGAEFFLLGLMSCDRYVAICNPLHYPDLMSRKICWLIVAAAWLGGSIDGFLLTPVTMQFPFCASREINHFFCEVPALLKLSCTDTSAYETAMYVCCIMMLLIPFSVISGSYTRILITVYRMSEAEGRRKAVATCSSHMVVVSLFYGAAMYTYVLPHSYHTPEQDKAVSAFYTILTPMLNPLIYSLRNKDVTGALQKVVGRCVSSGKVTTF
Outline: as §1

OR2T8 (Homo sapiens) = target: T13, OR2T8 (Homo sapiens) (UniProt A6NH00)
T13 sequence (whole entry): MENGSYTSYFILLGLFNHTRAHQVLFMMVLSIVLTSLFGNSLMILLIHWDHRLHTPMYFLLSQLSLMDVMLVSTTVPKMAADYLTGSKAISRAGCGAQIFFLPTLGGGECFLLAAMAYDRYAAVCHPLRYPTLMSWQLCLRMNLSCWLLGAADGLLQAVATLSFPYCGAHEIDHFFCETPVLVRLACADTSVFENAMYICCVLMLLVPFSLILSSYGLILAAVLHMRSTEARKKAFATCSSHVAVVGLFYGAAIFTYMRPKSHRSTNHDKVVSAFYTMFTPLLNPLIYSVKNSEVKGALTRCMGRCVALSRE
Outline: as §1

OR2V1 (Homo sapiens) = target: T14, OR2V1 (Homo sapiens) (UniProt Q8NHB1)
T14 sequence (whole entry): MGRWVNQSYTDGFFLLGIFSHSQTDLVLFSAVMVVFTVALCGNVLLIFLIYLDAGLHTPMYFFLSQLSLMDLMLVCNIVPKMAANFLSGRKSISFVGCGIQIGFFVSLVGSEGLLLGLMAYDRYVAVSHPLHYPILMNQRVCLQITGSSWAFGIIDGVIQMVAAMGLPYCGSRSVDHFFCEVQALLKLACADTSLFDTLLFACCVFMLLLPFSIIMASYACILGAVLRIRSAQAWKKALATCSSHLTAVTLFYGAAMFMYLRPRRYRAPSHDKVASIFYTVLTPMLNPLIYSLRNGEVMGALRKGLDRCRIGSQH
Outline: as §1

OR2V2 (Homo sapiens) = target: T15, OR2V2 (Homo sapiens) (UniProt Q96R30)
T15 sequence (whole entry): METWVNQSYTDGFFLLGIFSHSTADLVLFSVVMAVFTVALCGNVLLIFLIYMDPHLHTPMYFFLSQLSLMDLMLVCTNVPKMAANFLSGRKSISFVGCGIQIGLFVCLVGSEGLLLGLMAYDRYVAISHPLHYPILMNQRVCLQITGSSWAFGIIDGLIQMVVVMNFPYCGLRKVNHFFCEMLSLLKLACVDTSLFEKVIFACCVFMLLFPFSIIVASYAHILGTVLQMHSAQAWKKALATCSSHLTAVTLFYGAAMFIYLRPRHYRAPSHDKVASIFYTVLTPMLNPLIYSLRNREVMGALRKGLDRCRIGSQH
Outline: as §1

OR2W1 (Homo sapiens) = target: T16, OR2W1 (Homo sapiens) (UniProt Q9Y3N9)
T16 sequence (whole entry): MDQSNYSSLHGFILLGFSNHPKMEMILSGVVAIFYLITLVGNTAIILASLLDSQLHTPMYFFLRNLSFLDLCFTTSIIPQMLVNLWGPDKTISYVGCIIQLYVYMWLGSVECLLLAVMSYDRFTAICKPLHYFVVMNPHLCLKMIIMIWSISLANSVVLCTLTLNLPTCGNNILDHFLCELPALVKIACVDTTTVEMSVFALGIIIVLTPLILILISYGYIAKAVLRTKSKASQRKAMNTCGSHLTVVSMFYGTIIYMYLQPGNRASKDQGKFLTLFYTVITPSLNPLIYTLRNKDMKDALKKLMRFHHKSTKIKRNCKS
Outline: as §1

OR2W1 G96V = tested on: T17, OR2W1 G96V
T17 sequence (whole entry): T16 sequence (whole entry) with G96V
Outline: as §1

OR2T7 (Homo sapiens) = target: T18, OR2T7 (Homo sapiens) (UniProt P0C7T2)
T18 sequence (whole entry): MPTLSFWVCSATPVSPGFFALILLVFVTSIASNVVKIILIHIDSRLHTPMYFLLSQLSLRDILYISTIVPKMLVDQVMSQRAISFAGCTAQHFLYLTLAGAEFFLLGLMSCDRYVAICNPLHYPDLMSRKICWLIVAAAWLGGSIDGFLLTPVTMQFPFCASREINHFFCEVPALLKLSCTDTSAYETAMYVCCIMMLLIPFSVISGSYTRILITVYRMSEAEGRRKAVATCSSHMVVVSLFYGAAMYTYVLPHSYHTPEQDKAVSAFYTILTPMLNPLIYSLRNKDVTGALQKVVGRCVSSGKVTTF
Outline: as §1

Measured: odorant receptor agonist call

CCCCCC1C(=O)CCC1CC(=O)OC (centres undefined)
inactive: OR2T34 (Homo sapiens)

CC1=C(O)C(=O)C(C)O1 (centres undefined)
not listed: OR2T7 (Homo sapiens)
inactive: all other assays above

CC(=O)c1c(C)c([N+](=O)[O-])c(C(C)(C)C)c([N+](=O)[O-])c1C
not listed: OR2T3 R298C | OR2T3 Y109H | OR2T5 K13R K41M G45E | OR2T5 K13R L134F | OR2T6 C23G | OR2T7 | OR2W1 G96V
inactive: all other assays above

CCCCC(S)C(C)CO (centres undefined)
not listed: OR2T3 R298C | OR2T3 Y109H | OR2T5 K13R K41M G45E | OR2T5 K13R L134F | OR2T6 C23G | OR2T7 | OR2W1 G96V
inactive: all other assays above

CC1=C(O)C(=O)OC1C (centres undefined)
not listed: OR2T7 (Homo sapiens)
inactive: all other assays above

CCC=C(C)C(O)CCCCC (centres undefined)
inactive: OR2T34 (Homo sapiens)

CC(C)CCCC(C)(C)O
inactive: OR2T34 (Homo sapiens)
